Assays:
SF-539 = test: Antiproliferative activity against human CNS SF-539 cell line; format: functional
How it was run: (§1)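 Adherent lines grown in RPMI 1640 with 5% fetal bovine serum and 2 mM L-glutamine, plated at 5000–40 000 cells/well and preincubated 24 h. Five drug concentrations were added for 48 h at 37 °C. Cells were fixed with cold TCA (10% final), stained with sulforhodamine B, and read at 515 nm. GI50 is the concentration giving 50% reduction in net protein increase relative to time-zero wells.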

HCT-116 = test: Antiproliferative activity against human colon HCT116 cell line; format: functional; how it was run: as §1
CCRF-CEM = test: Antiproliferative activity against human leukemia CCRF-CEM cell line; format: functional
How it was run: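 Suspension leukemia line grown in RPMI 1640 with 5% fetal bovine serum and 2 mM L-glutamine and preincubated 24 h. Drug was given at five concentrations for 48 h at 37 °C. Settled cells were fixed with 80% TCA (16% final), stained with sulforhodamine B, and read at 515 nm. GI50 was set at 50% reduction in net protein increase versus time-zero wells.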

HOP-62 = test: Antiproliferative activity against human lung HOP-62 cell line; format: functional; how it was run: as §1
UACC-62 = test: Antiproliferative activity against human melanoma UACC-62 cell line; format: functional; how it was run: as §1
SN12C = test: Antiproliferative activity against human renal SN12C cell line; format: functional; how it was run: as §1
DU-145 = test: Antiproliferative activity against human prostate DU-145 cell line; format: functional; how it was run: as §1
[1] = Mean graph midpoint for growth inhibition of all human cancer cells was determined; format: functional, Cancer cell lines; parameters: unit: µM
How it was run: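 Average of GI50 values over about 55 cell lines from the 48-h sulforhodamine B growth assay. Test range was 10^-4 to 10^-8 M, and values beyond it were set to those limits. Compounds with a first MGM of 10 μM or less were tested a second time and a standard deviation was calculated.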

Tubulin = Tubulin (Bos taurus, UniProt Q6B856+Q862F3); test: Inhibition of tubulin polymerization was determined at 1.2 mg/mL concentration; format: functional
Chain of Tubulin (Q6B856 whole entry): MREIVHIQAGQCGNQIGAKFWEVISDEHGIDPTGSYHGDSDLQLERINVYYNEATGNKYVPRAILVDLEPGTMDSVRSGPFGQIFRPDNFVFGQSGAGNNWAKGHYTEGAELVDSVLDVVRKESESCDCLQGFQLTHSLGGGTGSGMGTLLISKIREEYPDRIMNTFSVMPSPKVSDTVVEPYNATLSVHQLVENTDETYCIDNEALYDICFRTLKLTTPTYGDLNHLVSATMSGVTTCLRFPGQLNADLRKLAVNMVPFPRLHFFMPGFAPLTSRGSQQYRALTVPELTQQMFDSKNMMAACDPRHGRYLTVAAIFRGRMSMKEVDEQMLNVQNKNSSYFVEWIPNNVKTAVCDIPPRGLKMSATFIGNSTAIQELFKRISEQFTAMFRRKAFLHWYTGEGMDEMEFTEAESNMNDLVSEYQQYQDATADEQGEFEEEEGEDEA
Chain of Tubulin (Q862F3 whole entry): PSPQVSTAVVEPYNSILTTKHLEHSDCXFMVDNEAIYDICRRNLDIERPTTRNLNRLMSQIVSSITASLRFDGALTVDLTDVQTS

OVCAR-3 = test: Antiproliferative activity against human ovarian OVCAR-3 cell line; format: functional; how it was run: as §1
[2] = tested on: MDA-MB-435 (Homo sapiens); test: Antiproliferative activity against human breast MDA-MB-435 cell line

Compound	GI50 (HCT-116)	GI50 (CCRF-CEM)	GI50 (DU-145)	IC50 (Tubulin)	GI50 (OVCAR-3)	GI50 [2]	GI50 (SF-539)	GI50 (HOP-62)	GI50 (UACC-62)	GI50 (SN12C)	MGM [1]
COC(=O)c1cc(/C=C\c2cc(OC)ccc2OC)ccc1OC	20.1 µM	–	18.1 µM	> 40 µM	4.9 µM	10.9 µM	10.6 µM	32.9 µM	14.8 µM	30.2 µM	15.5
O=C(NCCc1ccccc1)c1cc(CCc2cc(O)ccc2O)ccc1O	12.5 µM	–	14.5 µM	5.5 µM	4.4 µM	3.9 µM	–	13.9 µM	11 µM	49.8 µM	6.4
O=C(NCCc1ccccc1)c1cc(/C=C/c2cc(O)ccc2O)ccc1O	1.8 µM	2.1 µM	10.1 µM	4 µM	2.9 µM	4 µM	2.4 µM	9.3 µM	2 µM	5.1 µM	3.8
O=C(NCCc1ccc(F)cc1)c1cc(/C=C/c2cc(O)ccc2O)ccc1O	1.9 µM	1.8 µM	11 µM	2.9 µM	2.7 µM	3.8 µM	2.2 µM	8.8 µM	2.1 µM	5.6 µM	3.5
COc1ccc(OC)c(CCc2ccc(O)c(C(=O)NCCc3ccc(F)cc3)c2)c1	5.3 µM	3.2 µM	4.2 µM	1.4 µM	3.2 µM	0.5 µM	3.2 µM	15 µM	6.6 µM	15.8 µM	6.9
CCCCCCNC(=O)c1cc(C#Cc2cc(OC)ccc2OC)ccc1OC	6.9 µM	7.9 µM	> 100 µM	> 40 µM	> 100 µM	> 100 µM	> 100 µM	11.8 µM	56.8 µM	> 100 µM	31.6
O=C(NCCc1ccccc1)c1cc(/C=C\c2cc(O)ccc2O)ccc1O	3.5 µM	0.2 µM	1.8 µM	5.4 µM	1 µM	1.7 µM	1.6 µM	3 µM	2.1 µM	6.8 µM	1.4
COc1ccc(OC)c(C#Cc2ccc(OC)c(C(=O)NCCc3ccc(F)cc3)c2)c1	4.7 µM	4.7 µM	> 100 µM	> 40 µM	–	1.2 µM	–	4.9 µM	6 µM	> 100 µM	11.5
CCCCCCNC(=O)c1cc(CCc2cc(O)ccc2O)ccc1O	3.6 µM	5.1 µM	7.4 µM	6.2 µM	2.4 µM	3.2 µM	2.2 µM	7.4 µM	3.3 µM	2.2 µM	4.4
COc1ccc(OC)c(/C=C\c2ccc(OC)c(C(=O)NCCc3ccc(F)cc3)c2)c1	3.8 µM	3.4 µM	> 100 µM	> 40 µM	4.2 µM	2.1 µM	5.9 µM	8.1 µM	3.5 µM	6.4 µM	4.5
CCCCCCNC(=O)c1cc(/C=C\c2cc(OC)ccc2OC)ccc1OC	21.1 µM	24.7 µM	45.6 µM	> 40 µM	16.1 µM	10.3 µM	23.6 µM	31.9 µM	25 µM	63.1 µM	16.6
COc1ccc(OC)c(/C=C\c2ccc(OC)c(C(=O)NCCc3ccccc3)c2)c1	47.3 µM	12.3 µM	> 100 µM	> 40 µM	5 µM	3 µM	> 100 µM	> 100 µM	16.4 µM	> 100 µM	38.9
CCCCCCNC(=O)c1cc(/C=C\c2cc(O)ccc2O)ccc1O	3.9 µM	1.2 µM	10.5 µM	4.2 µM	1.7 µM	4.5 µM	3.3 µM	8.3 µM	5.8 µM	11.6 µM	4.1

The next lines start with results.

GI50 (HCT-116)	GI50 (CCRF-CEM)	GI50 (DU-145)	IC50 (Tubulin)	GI50 (OVCAR-3)	GI50 [2]	Compound	GI50 (SF-539)	GI50 (HOP-62)	GI50 (UACC-62)	GI50 (SN12C)	MGM [1]
3.8 µM	1.3 µM	15.2 µM	4.2 µM	2.1 µM	12.9 µM	O=C(NCCc1ccc(F)cc1)c1cc(/C=C\c2cc(O)ccc2O)ccc1O	3.8 µM	6.3 µM	2.3 µM	4 µM	3.5
37.7 µM	36.8 µM	43.6 µM	> 40 µM	13.6 µM	> 100 µM	COC(=O)c1cc(C#Cc2cc(OC)ccc2OC)ccc1OC	81.1 µM	–	29.3 µM	37.9 µM	30.9
–	–	–	5 µM	–	–	CCCCCCNC(=O)c1cc(/C=C/c2cc(O)ccc2O)ccc1O	–	–	–	–	–
1 µM	0.4 µM	8 µM	9.7 µM	1 µM	2.3 µM	O=C(NCCc1ccc(F)cc1)c1cc(CCc2cc(O)ccc2O)ccc1O	1.8 µM	2.6 µM	2.8 µM	2.1 µM	2.8
4 µM	2.4 µM	1.7 µM	1.4 µM	1.4 µM	0.6 µM	COc1ccc(OC)c(CC(=O)c2ccc(O)c(C(=O)NCCc3ccc(F)cc3)c2)c1	–	1.5 µM	4 µM	4.3 µM	3.6
9.2 µM	0.29 µM	18 µM	6.4 µM	11 µM	13 µM	O=C(NCCc1ccc(F)cc1)c1cc(NCc2cc(O)ccc2O)ccc1O	9.2 µM	12 µM	7.8 µM	7.7 µM	0.35
32.3 µM	55 µM	26.9 µM	> 40 µM	24.4 µM	8.8 µM	COc1ccc(OC)c(C#Cc2ccc(OC)c(C(=O)O)c2)c1	38.5 µM	25.6 µM	22.6 µM	38.2 µM	18.6
10.5 µM	0.3 µM	12.7 µM	3.7 µM	2.8 µM	2.9 µM	O=C(NCCc1ccccc1)c1cc(C#Cc2cc(O)ccc2O)ccc1O	9.6 µM	10.3 µM	1.9 µM	5.7 µM	3.8
12 µM	–	> 100 µM	> 40 µM	6.7 µM	2.5 µM	COc1ccc(OC)c(C#Cc2ccc(OC)c(C(=O)NCCc3ccccc3)c2)c1	> 100 µM	> 100 µM	24.4 µM	> 100 µM	40.7
